According to ChEMBL document CHEMBL3352250, “Antibacterial secondary metabolites from an endophytic fungus, Eupenicillium sp. LG41” (2014):
≈ marks a conversion by molar mass, not a printed value. Calls of active or inactive are those of the source. The calls are words filed in the database; no cut-off is given here.

Tests used:
Type in all cases: functional
Aspergillus aculeatus = assay: Antimicrobial activity against Aspergillus aculeatus incubated for 48 hrs by disk diffusion method
Summary of the method: (§1)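 Disk diffusion on potato dextrose agar, 4 mm deep. Mycelia are macerated in a sterile mortar to a homogeneous inoculum and 200 μL is spread. 6.0 mm disks carry 40 μL of sample, air-dried. Plates are held 2 h at 4 °C, then incubated 48 h at 28 °C. Solvent-disk, organism and sterility controls are included. Triplicate.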

Colletotrichum circinans = assay: Antimicrobial activity against Colletotrichum circinans incubated for 48 hrs by disk diffusion method; summary of the method: as §1
Bacillus subtilis = assay: Antimicrobial activity against Bacillus subtilis DSM 1088 incubated for 24 hrs by disk diffusion method
Summary of the method: (§2)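 CLSI disk diffusion on nutrient agar, 4 mm deep, spread with 200 μL inoculum. 6.0 mm paper disks carry 40 μL of sample in HPLC-grade MeOH (0.1 to 10 μg/mL), air-dried. Plates are held 2 h at 4 °C, then incubated 24 h at 37 °C. Controls are streptomycin and gentamicin plus a solvent disk. MIC is derived per CLSI, triplicate.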

Escherichia coli = assay: Antimicrobial activity against Escherichia coli DSM 1116 incubated for 24 hrs by disk diffusion method; summary of the method: as §2
Acinetobacter sp. = assay: Antimicrobial activity against Acinetobacter sp. BD4 DSM 586 incubated for 24 hrs by disk diffusion method; summary of the method: as §2
Staphylococcus aureus = assay: Antimicrobial activity against Staphylococcus aureus subsp. aureus DSM 799 incubated for 24 hrs by disk diffusion method; summary of the method: as §2

COc1cc(O)c2c(O)c3c(c4c2c1[C@]1(C4)C(C)=CCCC1(C)C)[C@H](O)[C@@]1(O)CC(O)=C(C(N)=O)C(=O)[C@@]1(O)C3=O was tested, and the MIC (Aspergillus aculeatus) was “inactive” and the MIC (Colletotrichum circinans) was “inactive”.
Work on C=C(C(=O)O)[C@H](CCCCCC)C(=O)O yielded an MIC (Bacillus subtilis; DSM 1088, 24 h) of over 10 µg/mL, an MIC (Escherichia coli; DSM 1116, 24 h) of 10 µg/mL (≈ 46.7 µM) and an MIC (Acinetobacter sp.; BD4 DSM 586, 24 h) of 1 µg/mL (≈ 4.67 µM). The MIC (Staphylococcus aureus; DSM 799, 24 h) was 10 µg/mL (≈ 46.7 µM), the MIC (Aspergillus aculeatus) was “inactive” and the MIC (Colletotrichum circinans) was “inactive”.
Work on CN[C@@H]1[C@H](O[C@H]2[C@H](O[C@H]3[C@H](O)[C@@H](O)[C@H](N=C(N)N)[C@@H](O)[C@@H]3N=C(N)N)O[C@@H](C)[C@]2(O)C=O)O[C@@H](CO)[C@H](O)[C@H]1O [STREPTOMYCIN] yielded an MIC (Bacillus subtilis; DSM 1088, 24 h) of 5 µg/mL (≈ 8.6 µM), an MIC (Escherichia coli; DSM 1116, 24 h) of 1 µg/mL (≈ 1.72 µM) and an MIC (Acinetobacter sp.; BD4 DSM 586, 24 h) of 10 µg/mL (≈ 17.2 µM). The MIC (Staphylococcus aureus; DSM 799, 24 h) was 5 µg/mL (≈ 8.6 µM).
C=C(C(=O)O)[C@H](CCCC)C(=O)O was tested, and the MIC (Bacillus subtilis; DSM 1088, 24 h) was over 10 µg/mL, the MIC (Escherichia coli; DSM 1116, 24 h) was 10 µg/mL (≈ 53.7 µM) and the MIC (Acinetobacter sp.; BD4 DSM 586, 24 h) was 1 µg/mL (≈ 5.37 µM). For the same molecule, the MIC (Staphylococcus aureus; DSM 799, 24 h) was 10 µg/mL (≈ 53.7 µM), the MIC (Aspergillus aculeatus) was “inactive” and the MIC (Colletotrichum circinans) was “inactive”.
Molecule GENTAMICIN has an MIC (Bacillus subtilis) of 1 µg/mL, an MIC (Escherichia coli) of 1 µg/mL and an MIC (Acinetobacter sp.) of 5 µg/mL. For the same molecule, the MIC (Staphylococcus aureus) was 1 µg/mL.
C[C@]1(C(=O)O)[C@@H]2C=C(C(=O)O)CC[C@@H]21 showed an MIC (Bacillus subtilis; DSM 1088, 24 h) of over 10 µg/mL, an MIC (Escherichia coli; DSM 1116, 24 h) of 10 µg/mL (≈ 51 µM) and an MIC (Acinetobacter sp.; BD4 DSM 586, 24 h) of 5 µg/mL (≈ 25.5 µM). For the same molecule, the MIC (Staphylococcus aureus; DSM 799, 24 h) was over 10 µg/mL, the MIC (Aspergillus aculeatus) was “inactive” and the MIC (Colletotrichum circinans) was “inactive”.
With CC(C)=CCC[C@]1(C)[C@@H]2[C@H]1C=C(C(=O)O)C[C@@H]2O the MIC (Bacillus subtilis; DSM 1088, 24 h) was over 10 µg/mL, the MIC (Escherichia coli; DSM 1116, 24 h) was 5 µg/mL (≈ 20 µM) and the MIC (Acinetobacter sp.; BD4 DSM 586, 24 h) was 5 µg/mL (≈ 20 µM). For the same molecule, the MIC (Staphylococcus aureus; DSM 799, 24 h) was over 10 µg/mL, the MIC (Aspergillus aculeatus) was “inactive” and the MIC (Colletotrichum circinans) was “inactive”.
In the case of COC1=C(C2=C(OC)C(=O)c3cc4c(c(O)c3C2=O)C(=O)O[C@H](C)C4)C(=O)c2c(cc3c(c2O)C(=O)O[C@H](C)C3)C1=O, the MIC (Aspergillus aculeatus) is reported as “inactive” and the MIC (Colletotrichum circinans) is reported as “inactive”.
Molecule CC[C@@H](C)[C@H]1C=C[C@H]2[C@H](O)[C@H](O)C[C@@H](C)[C@@H]2[C@@]1(C)C(=O)/C=C\O has an MIC (Bacillus subtilis; DSM 1088, 24 h) of over 10 µg/mL, an MIC (Escherichia coli; DSM 1116, 24 h) of 5 µg/mL (≈ 15.5 µM) and an MIC (Acinetobacter sp.; BD4 DSM 586, 24 h) of 10 µg/mL (≈ 31 µM). For the same molecule, the MIC (Staphylococcus aureus; DSM 799, 24 h) was over 10 µg/mL, the MIC (Aspergillus aculeatus) was “inactive” and the MIC (Colletotrichum circinans) was “inactive”.
Molecule CC[C@@H](C)[C@H]1C=C[C@H]2[C@H](O)[C@H](O)C[C@@H](C)[C@@H]2[C@@]1(C)C(=O)/C=C/OC has an MIC (Bacillus subtilis; DSM 1088, 24 h) of over 10 µg/mL, an MIC (Escherichia coli; DSM 1116, 24 h) of 5 µg/mL (≈ 14.9 µM) and an MIC (Acinetobacter sp.; BD4 DSM 586, 24 h) of over 10 µg/mL. For the same molecule, the MIC (Staphylococcus aureus; DSM 799, 24 h) was 1 µg/mL (≈ 2.97 µM), the MIC (Aspergillus aculeatus) was “inactive” and the MIC (Colletotrichum circinans) was “inactive”.
